PMC4429801 (Journal of nuclear medicine : official publication, Society …, 2009)

What was measured:
[1] = tested on: rats; details: 2.3 mmol/kg; cited from earlier work
[2] = Octanol–water partition coefficient study; assay type: physicochemical; details: 1-octanol/phosphate-buffered saline
Method in brief: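 The 18F test compound (20 µL, ~10–20 µCi in saline) was added to 5 mL each of 1-octanol and phosphate-buffered saline at pH 6.4, 7.0, 7.4 or 8.4. The mixture was vortexed 1 min and centrifuged 5 min.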

[3] = tested on: CWR22rv1 xenografts; assay: Small-animal PET 1 h after tail vein injection; assay type: in vivo, mice; details: 1 h after administration via tail vein
Method in brief: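 CWR22rv1-xenografted nude mice, not fasted, received 11.1 MBq (300 µCi) of the 18F test compound by tail vein. They were held under 2% isoflurane in oxygen (2 L/min) and scanned on a small-animal PET at 1 h for 5 min, using a 350–700 keV window and 6 ns coincidence window. Images were corrected for nonuniformity, dead time and decay, but not for attenuation, scatter or partial volume. %ID/g came from a phantom-derived calibration factor.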

[4] = tested on: CWR22rv1 xenografts; assay: Single-isotope in vivo biodistribution; set-up: species or system mice; details: for Tumor uptake of the tracer: tail vein, nude mice
Method in brief: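 Nude mice (20–25 g) carried CWR22rv1 tumours grown from 5 × 10^6 cells in medium/Matrigel, injected s.c. at the right forelimb. They received 3.7–5.5 MBq (100–150 µCi) of the 18F test compound in 200 µL saline by tail vein; dose per animal came from syringe readings before and after injection. Organs were harvested at 1, 2, 3 and 4 h and γ-counted (400–600 keV, decay-corrected) for %ID/g and tumour-to-organ ratios; n = 3 per time point, mean ± SD.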

[5] = tested on: CWR22rv1 tumors; assay: Dual-isotope comparative biodistribution; assay type: in vivo, mice; details: 1 h after simultaneous tail vein injection
Method in brief: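 Nude mice bearing subcutaneous CWR22rv1 xenografts received, by tail vein, 200 µL saline containing 3.7 MBq of the 18F test compound and about 0.0037 MBq 14C-acetate, and were euthanized 1 h later. 18F was γ-counted (400–600 keV, decay-corrected). Samples were then solubilised and held 1 d at 4°C, and 14C was read by liquid scintillation with external-standard quench correction. %ID/g = activity/decay-corrected injected activity/organ weight; n = 4, mean ± SD.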

**Q.** For `CC(F)C(=O)O` (stereo not shown) [FPA], which Acute toxicity [1] is on record?
**A.** no acute toxicity

**Q.** With `CC([18F])C(=O)O` (stereo not shown) [^18F-FPA, 2-^18F-fluoropropionic acid] as the compound, how does the logP ([2]; pH 6.4) read?
**A.** −2.89 ± 0.02

**Q.** What about the logP ([2]; pH 7.0) of the same compound?
**A.** −3.08 ± 0.04

**Q.** And the logP ([2]; pH 7.4)?
**A.** −2.97 ± 0.13

**Q.** What about the logP ([2]; pH 8.4) of the same compound?
**A.** −3.07 ± 0.03

**Q.** And the “Uptake in the brain (PET)” value [3]?
**A.** 4.6 %ID/g

**Q.** What about the “Uptake in the heart (PET)” value [3] of the same compound?
**A.** 4.0 %ID/g

**Q.** And the “Uptake in the tumor (PET)” value ([3]; CWR22rv1 tumor)?
**A.** 4.4 %ID/g

**Q.** What about the “Tumor-to-organ ratio, heart” value ([4]; 1, 2, 3, and 4 h after injection) of the same compound?
**A.** around 0.95

**Q.** And the “Tumor uptake of the tracer” value ([4]; 1 h after injection)?
**A.** 5.52 ± 0.35 %ID/g

**Q.** And the “Tumor uptake of the tracer” value ([4]; 2 h after injection)?
**A.** 5.53 ± 0.42 %ID/g

**Q.** And the “Tumor uptake of the tracer” value ([4]; 3 h after injection)?
**A.** 5.74 ± 0.54 %ID/g

**Q.** What about the “Tumor uptake of the tracer” value ([4]; 4 h after injection) of the same compound?
**A.** 5.34 ± 0.19 %ID/g

**Q.** What about the Defluorination in vivo ([4]; PET and biodistribution studies, low bone uptake) of the same compound?
**A.** no evidence of defluorination

**Q.** And the “Tumor-to-organ ratio, Blood” value [5]?
**A.** 1.03

**Q.** And the “Tumor-to-organ ratio, Bone” value [5]?
**A.** 4.23

**Q.** And the “Tumor-to-organ ratio, Brain” value [5]?
**A.** 1.27

**Q.** What about the “Tumor-to-organ ratio, Kidneys” value [5] of the same compound?
**A.** 1.70

**Q.** And the “Tumor-to-organ ratio, Large intestine” value [5]?
**A.** 1.91

**Q.** And the “Tumor-to-organ ratio, Liver” value [5]?
**A.** 1.26

**Q.** What about the “Tumor-to-organ ratio, Lungs” value [5] of the same compound?
**A.** 1.77

**Q.** And the “Tumor-to-organ ratio, Muscle” value [5]?
**A.** 1.94

**Q.** What about the “Tumor-to-organ ratio, Small intestine” value [5] of the same compound?
**A.** 1.62

**Q.** What about the “Tumor-to-organ ratio, Spleen” value [5] of the same compound?
**A.** 1.62

**Q.** And the “Tumor-to-organ ratio, Stomach” value [5]?
**A.** 2.80

**Q.** What about the “Tumor-to-organ ratio, Tumor” value [5] of the same compound?
**A.** 1.00

**Q.** And the “Tumor-to-organ ratio, heart” value [5]?
**A.** 1.30

**Q.** What about the “%ID/g, Blood” value ([5]; n = 4) of the same compound?
**A.** 6.88 ± 0.64 %ID/g

**Q.** What about the “%ID/g, Bone” value ([5]; n = 4) of the same compound?
**A.** 1.68 ± 0.54 %ID/g

**Q.** And the “%ID/g, Brain” value ([5]; n = 4)?
**A.** 5.57 ± 0.33 %ID/g

**Q.** And the “%ID/g, Heart” value ([5]; n = 4)?
**A.** 5.46 ± 0.63 %ID/g

**Q.** And the “%ID/g, Kidneys” value ([5]; n = 4)?
**A.** 4.17 ± 0.60 %ID/g

**Q.** What about the “%ID/g, Large intestine” value ([5]; n = 4) of the same compound?
**A.** 3.71 ± 1.09 %ID/g

**Q.** And the “%ID/g, Liver” value ([5]; n = 4)?
**A.** 5.61 ± 0.50 %ID/g

**Q.** What about the “%ID/g, Lungs” value ([5]; n = 4) of the same compound?
**A.** 4.00 ± 0.26 %ID/g

**Q.** And the “%ID/g, Muscle” value ([5]; n = 4)?
**A.** 3.66 ± 0.50 %ID/g

**Q.** And the “%ID/g, Small intestine” value ([5]; n = 4)?
**A.** 4.37 ± 1.15 %ID/g

**Q.** And the “%ID/g, Spleen” value ([5]; n = 4)?
**A.** 4.36 ± 0.85 %ID/g

**Q.** And the “%ID/g, Stomach” value ([5]; n = 4)?
**A.** 2.53 ± 1.04 %ID/g

**Q.** What about the “%ID/g, Tumor” value ([5]; CWR22rv1 tumors, n = 4) of the same compound?
**A.** 7.08 ± 0.80 %ID/g
